Results published in ChEMBL document CHEMBL3102734, “Inhibition of LOX by flavonoids: a structure-activity relationship study” (Eur J Med Chem, 2014).
pIC50, pKi: −log10 of the molar value. The source made the active and inactive calls. The rule behind the calls is not given here.

Experiments:
[1] = target: T1, Seed linoleate 13S-lipoxygenase-1 (Glycine max) (UniProt P08170); test: Binding affinity to soybean LOX-1 at 1248 uM by STD-[1H] NMR spectroscopic analysis
T1 sequence (whole entry): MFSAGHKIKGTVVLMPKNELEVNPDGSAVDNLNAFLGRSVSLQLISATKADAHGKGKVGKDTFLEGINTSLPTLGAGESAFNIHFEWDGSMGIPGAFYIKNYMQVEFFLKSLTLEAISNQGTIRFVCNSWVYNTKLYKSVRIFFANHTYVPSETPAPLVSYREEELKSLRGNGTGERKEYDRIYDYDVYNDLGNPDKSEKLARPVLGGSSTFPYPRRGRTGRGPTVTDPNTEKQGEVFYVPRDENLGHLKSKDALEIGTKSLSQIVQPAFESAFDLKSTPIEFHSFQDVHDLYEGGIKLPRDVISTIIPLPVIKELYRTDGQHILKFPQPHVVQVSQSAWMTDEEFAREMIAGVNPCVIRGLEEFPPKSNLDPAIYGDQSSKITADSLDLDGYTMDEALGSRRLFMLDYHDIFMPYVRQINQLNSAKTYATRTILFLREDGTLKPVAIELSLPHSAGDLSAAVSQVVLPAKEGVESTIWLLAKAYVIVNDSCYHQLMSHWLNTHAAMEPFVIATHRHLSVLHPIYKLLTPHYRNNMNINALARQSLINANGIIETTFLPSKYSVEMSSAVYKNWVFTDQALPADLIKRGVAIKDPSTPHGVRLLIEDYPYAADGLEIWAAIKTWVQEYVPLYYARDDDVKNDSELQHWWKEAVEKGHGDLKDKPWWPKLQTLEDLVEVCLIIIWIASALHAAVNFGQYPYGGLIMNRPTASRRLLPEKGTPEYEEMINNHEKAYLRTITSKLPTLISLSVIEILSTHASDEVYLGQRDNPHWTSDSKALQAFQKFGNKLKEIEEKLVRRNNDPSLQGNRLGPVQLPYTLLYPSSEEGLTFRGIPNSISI
How it was run: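 STD-1H NMR at 37 °C, 600 MHz, cryoprobe. Lyophilized soybean LOX-1 in Tris buffer (20 mM Tris, 7 mM (NH4)2SO4, 3.5 mM MgCl2, 0.3 mM DTT in D2O, pH 9.0). Ligand added from a 16.6 mM DMSO-d6 stock. Final concentrations: LOX 4 μM, ligand 1248 μM, ratio 300:1. On-resonance saturation at 1.0 ppm; off-resonance reference at 20000 Hz.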

[2] = target: T2, Polyunsaturated fatty acid 5-lipoxygenase (Homo sapiens) (UniProt P09917); test: Inhibition of 5-LOX-mediated LTB4 production in human neutrophils using arachidonic acid as substrate at 40 uM preincubated for 10 mins followed by substrate addition measured after 8 mins by enzyme immunoassay relative to control
T2 sequence (whole entry): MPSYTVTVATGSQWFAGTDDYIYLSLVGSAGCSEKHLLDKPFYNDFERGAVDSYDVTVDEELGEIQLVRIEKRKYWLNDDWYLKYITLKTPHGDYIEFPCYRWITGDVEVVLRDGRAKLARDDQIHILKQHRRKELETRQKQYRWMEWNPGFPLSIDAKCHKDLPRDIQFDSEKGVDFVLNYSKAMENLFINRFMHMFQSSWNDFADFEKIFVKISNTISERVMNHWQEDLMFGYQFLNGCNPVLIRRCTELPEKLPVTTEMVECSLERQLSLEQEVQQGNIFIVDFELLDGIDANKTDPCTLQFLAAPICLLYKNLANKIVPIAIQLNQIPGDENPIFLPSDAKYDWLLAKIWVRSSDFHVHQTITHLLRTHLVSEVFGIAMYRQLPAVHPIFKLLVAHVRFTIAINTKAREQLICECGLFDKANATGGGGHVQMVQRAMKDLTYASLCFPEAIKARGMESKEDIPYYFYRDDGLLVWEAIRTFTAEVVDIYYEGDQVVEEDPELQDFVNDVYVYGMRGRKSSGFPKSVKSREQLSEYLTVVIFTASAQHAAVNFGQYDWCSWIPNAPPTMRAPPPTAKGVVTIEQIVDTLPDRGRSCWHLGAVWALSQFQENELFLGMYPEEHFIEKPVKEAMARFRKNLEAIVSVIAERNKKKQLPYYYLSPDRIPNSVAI
How it was run: (§1)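 Isolated human neutrophils held in HBSS on ice; viability checked by trypan blue. Cells at 3.5×10^6 cells/mL equilibrated 10 min at 37 °C. Flavonoids (0.15–40 μM) pre-incubated 10 min, then A23187 (5 μM) plus arachidonic acid (10 μg/mL) added for 8 min. Stopped with cold methanol and centrifuged 13,000 g, 1 min, 4 °C. LTB4 measured by EIA and expressed as % inhibition of control. NDGA (1 μM) positive control. At least three experiments.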

[3] = target: T3, Seed linoleate 13S-lipoxygenase-1 (Glycine max, UniProt P08170); test: Mixed noncompetitive type inhibition of soybean LOX-1 using linoleic acid as substrate preincubated for 5 mins followed by substrate addition by Lineweaver-Burk plot analysis
T3 sequence (P08170 whole entry): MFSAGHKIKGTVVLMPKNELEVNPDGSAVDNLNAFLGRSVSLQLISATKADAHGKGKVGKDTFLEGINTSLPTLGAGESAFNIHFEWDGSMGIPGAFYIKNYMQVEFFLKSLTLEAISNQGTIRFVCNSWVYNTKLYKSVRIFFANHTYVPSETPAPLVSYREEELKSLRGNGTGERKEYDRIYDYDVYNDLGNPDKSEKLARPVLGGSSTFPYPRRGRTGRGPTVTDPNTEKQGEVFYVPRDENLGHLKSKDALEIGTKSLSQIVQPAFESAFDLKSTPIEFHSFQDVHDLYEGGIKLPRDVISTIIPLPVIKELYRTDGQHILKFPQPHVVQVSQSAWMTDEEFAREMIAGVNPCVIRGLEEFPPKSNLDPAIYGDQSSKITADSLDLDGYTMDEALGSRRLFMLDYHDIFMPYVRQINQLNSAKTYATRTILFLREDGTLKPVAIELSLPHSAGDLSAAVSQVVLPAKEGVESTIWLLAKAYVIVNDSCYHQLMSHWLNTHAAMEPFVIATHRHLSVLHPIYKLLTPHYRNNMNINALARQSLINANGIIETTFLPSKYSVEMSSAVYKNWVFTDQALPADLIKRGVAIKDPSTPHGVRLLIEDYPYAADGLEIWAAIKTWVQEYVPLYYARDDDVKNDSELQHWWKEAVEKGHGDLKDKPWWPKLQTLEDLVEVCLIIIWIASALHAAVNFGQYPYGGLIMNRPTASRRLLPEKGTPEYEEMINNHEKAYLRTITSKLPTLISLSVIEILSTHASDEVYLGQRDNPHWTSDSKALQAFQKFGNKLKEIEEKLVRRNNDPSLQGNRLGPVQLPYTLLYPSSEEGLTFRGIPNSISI
How it was run: (§2)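 Soybean LOX-1 (supplied lyophilized) kinetic assay. Enzyme pre-incubated with inhibitor 5 min, then linoleic acid added. Conversion to the cis,trans-hydroperoxide followed at 234 nm at 30 °C with continuous soft shaking. Readings every 30 s for 10 min; rate taken as the 0–3 min slope. Three inhibitor concentrations tested against three substrate concentrations. Inhibition type assigned by nonlinear Michaelis–Menten fitting and Lineweaver–Burk plots. At least four experiments, each in triplicate.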

[4] = target: T3, Seed linoleate 13S-lipoxygenase-1; test: Uncompetitive inhibition of soybean LOX-1 using linoleic acid as substrate preincubated for 5 mins followed by substrate addition by Lineweaver-Burk plot analysis
How it was run: as §2, with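 “added.” for “added. Conversion to the cis,trans-hydroperoxide followed at 234 nm at 30 °C with continuous soft shaking.”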

[5] = target: T4, Polyunsaturated fatty acid 5-lipoxygenase (Homo sapiens, UniProt P09917); test: Inhibition of 5-LOX-mediated LTB4 production in human neutrophils using arachidonic acid as substrate preincubated for 10 mins followed by substrate addition measured after 8 mins by enzyme immunoassay
T4 sequence (P09917 whole entry): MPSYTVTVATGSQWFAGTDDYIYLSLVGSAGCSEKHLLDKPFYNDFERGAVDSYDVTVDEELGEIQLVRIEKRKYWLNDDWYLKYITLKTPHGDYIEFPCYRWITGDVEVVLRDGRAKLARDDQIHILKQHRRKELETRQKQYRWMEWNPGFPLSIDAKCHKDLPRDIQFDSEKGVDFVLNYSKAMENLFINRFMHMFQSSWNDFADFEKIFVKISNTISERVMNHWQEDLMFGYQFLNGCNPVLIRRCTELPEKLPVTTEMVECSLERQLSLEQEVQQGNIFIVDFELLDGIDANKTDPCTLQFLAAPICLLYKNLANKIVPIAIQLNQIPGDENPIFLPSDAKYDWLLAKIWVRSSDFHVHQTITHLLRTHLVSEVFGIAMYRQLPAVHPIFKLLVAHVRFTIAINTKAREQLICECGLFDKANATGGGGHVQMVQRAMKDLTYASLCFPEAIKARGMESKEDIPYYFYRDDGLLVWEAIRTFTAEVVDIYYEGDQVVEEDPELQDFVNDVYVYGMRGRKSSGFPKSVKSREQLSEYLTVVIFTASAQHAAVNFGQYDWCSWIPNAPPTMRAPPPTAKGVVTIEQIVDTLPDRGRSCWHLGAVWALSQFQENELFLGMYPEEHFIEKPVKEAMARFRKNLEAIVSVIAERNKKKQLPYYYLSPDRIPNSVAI
How it was run: as §1, with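 “blue.” for “blue. Cells at 3.5×10^6 cells/mL equilibrated 10 min at 37 °C.”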

Row | SMILES | Activity [1] | inhibition [2] | pKi [3] | pKi [4] | pIC50 [5]
1 | COc1ccc(-c2cc(=O)c3c(O)cc(O)cc3o2)cc1 | Active | Active |  |  | 
2 | O=c1cc(-c2ccc(O)cc2)oc2cccc(O)c12 | Active | 29.8% | 3.99 |  | 
3 | O=c1cc(-c2ccc(O)c(O)c2)oc2cccc(O)c12 | Active |  |  | 4.74 | 5.54
